Experimental data: ChEMBL document CHEMBL1123827, “Alpha 2-adrenergic agonists/antagonists: the synthesis and structure-activity relationships of a series of indolin-2-yl and tetrahydroquinolin-2-yl imidazolines” (J Med Chem, 1987)

Assays:
[1] = target: T1, Adrenergic receptor alpha-2 (Rattus norvegicus, UniProt P22086+P19328+P22909); assay: Binding affinity against alpha-2 adrenergic receptor was determined by the displacement of [3H]clonidine from rat brain cortical membranes; format: cell membranes, Membrane
T1 sequence (P22086 whole entry): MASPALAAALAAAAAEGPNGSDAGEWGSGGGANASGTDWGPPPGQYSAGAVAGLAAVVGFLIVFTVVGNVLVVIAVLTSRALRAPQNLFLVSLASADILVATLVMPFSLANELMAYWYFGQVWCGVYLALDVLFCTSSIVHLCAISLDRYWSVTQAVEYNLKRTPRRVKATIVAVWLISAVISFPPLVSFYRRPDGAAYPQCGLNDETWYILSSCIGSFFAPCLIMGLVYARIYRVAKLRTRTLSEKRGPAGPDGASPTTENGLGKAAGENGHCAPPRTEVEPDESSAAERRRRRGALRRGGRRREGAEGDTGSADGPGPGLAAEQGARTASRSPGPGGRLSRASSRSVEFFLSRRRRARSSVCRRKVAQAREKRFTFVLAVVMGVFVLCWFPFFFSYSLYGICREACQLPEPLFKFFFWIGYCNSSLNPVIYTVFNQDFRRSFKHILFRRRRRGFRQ
T1 sequence (P19328 whole entry): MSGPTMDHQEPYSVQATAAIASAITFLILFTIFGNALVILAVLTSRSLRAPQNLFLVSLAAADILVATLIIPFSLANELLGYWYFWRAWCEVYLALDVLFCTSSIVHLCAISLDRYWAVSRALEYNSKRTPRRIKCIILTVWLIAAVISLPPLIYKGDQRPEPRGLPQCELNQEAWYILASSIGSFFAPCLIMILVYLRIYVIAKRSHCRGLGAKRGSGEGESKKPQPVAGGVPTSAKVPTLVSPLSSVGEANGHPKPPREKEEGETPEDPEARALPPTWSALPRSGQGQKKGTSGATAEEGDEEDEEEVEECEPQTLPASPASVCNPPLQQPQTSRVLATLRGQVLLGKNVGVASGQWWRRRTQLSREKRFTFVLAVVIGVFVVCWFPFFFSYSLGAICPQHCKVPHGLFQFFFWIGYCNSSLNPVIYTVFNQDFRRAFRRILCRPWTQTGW
T1 sequence (P22909 whole entry): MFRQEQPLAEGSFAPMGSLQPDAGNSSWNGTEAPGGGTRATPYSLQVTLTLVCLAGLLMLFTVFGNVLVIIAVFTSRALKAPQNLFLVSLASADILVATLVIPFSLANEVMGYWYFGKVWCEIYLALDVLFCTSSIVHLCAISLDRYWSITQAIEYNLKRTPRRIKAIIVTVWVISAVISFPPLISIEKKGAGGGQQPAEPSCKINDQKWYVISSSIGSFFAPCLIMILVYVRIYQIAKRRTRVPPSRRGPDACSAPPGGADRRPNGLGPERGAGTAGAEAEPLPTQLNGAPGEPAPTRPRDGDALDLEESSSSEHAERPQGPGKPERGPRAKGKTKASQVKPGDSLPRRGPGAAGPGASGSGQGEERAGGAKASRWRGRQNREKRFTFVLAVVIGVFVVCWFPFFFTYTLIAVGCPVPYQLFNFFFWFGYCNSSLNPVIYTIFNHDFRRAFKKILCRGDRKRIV

[2] = target: T1, Adrenergic receptor alpha-2; assay: Alpha-2 adrenergic receptor antagonistic activity in rat vas deferens vs clonidin; format: functional, tissue-based
Outline: (§1)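 Vasa deferentia from Sprague-Dawley rats (180–250 g) mounted between platinum ring electrodes at 1 g resting tension in oxygenated Krebs at 37 °C. Single-pulse electrical stimulation (1 ms, 0.15 Hz, lowest voltage giving maximal contraction).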

[3] = target: T1, Adrenergic receptor alpha-2; assay: Alpha-2 adrenergic receptor agonistic activity in rat vas deferens.
Mus musculus = assay: Antagonistic activity against clonidine-induced antinociception in mouse after po administration; format: functional
Outline: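 Swiss Webster mice (18–24 g), 10 per treatment. Test compound was given orally in 0.9% NaCl at 10 mL/kg. […] Mice were observed 5–10 min after PPQ, and those writhing at least 3 times were counted as percent reversal.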

[4] = target: T2, Adrenergic receptor alpha-2 (Rattus norvegicus) (UniProt P22086+P19328+P22909); assay: The compound was evaluated for the alpha-2 adrenergic receptor antagonistic activity in rat vas deferens vs clonidine; i = the compound contracted the tissue at 100 nM; format: functional, tissue-based; conditions: filed as agonist; outline: as §1
[5] = target: T1, Adrenergic receptor alpha-2; assay: The compound was evaluated for the alpha-2 adrenergic receptor antagonistic activity in rat vas deferens vs clonidin; format: functional, tissue-based; outline: as §1
[6] = target: T1, Adrenergic receptor alpha-2; assay: Alpha-2 adrenergic receptor antagonistic activity in rat vas deferens vs clonidine; format: functional, tissue-based
[7] = target: T2, Adrenergic receptor alpha-2 (Rattus norvegicus); assay: The compound was evaluated for the alpha-2 adrenergic receptor antagonistic activity in rat vas deferens vs clonidin; l = compound contracted the tissue at 100nM, which is an alpha-1 agonist like response; format: functional, tissue-based; conditions: filed as agonist

`c1ccc2c(c1)CCN2C1=NCCN1` was tested. Which Ki [1] did it give?
The Ki was greater than 1000 nM.

How did the pA2 [2] turn out when `C[C@H]1c2ccccc2N(C)[C@@H]1C1=NCCN1` was run?
The pA2 was 6.96.

And the Ki [1]?
The Ki was 72.3 nM.

What about the IC50 [3] of the same compound?
Its IC50 is greater than 1000 nM.

What does the source list for `c1ccc(CCN2c3ccccc3CC2C2=NCCN2)cc1` (stereo not given)?
ED50 (Mus musculus): 6 mg/kg; Ki [1]: 6 nM

With `C[C@@H]1Cc2ccccc2N[C@@H]1C1=NCCN1` as the compound, how does the pA2 [2] read?
Its pA2 is less than 6.

And the Ki [1]?
Its Ki is greater than 1000 nM.

And the IC50 [3]?
Its IC50 is greater than 1000 nM.

How did the Ki [1] turn out when `c1ccc(N2c3ccccc3CC2C2=NCCN2)cc1` (stereo not given) was run?
The Ki was 4.2 nM.

What about the pA2 [4] of the same compound?
Its pA2 is “Agonist”.

With `CCCN1c2ccccc2CC1C1=NCCN1` (stereo not given) as the compound, how does the ED50 (Mus musculus) read?
Its ED50 is 100 mg/kg.

What about the pA2 [2] of the same compound?
Its pA2 is 8.76.

What about the Ki [1] of the same compound?
The Ki was 1.93 nM.

How did the ED50 (Mus musculus) turn out when `CN1c2c(Cl)cccc2CC1C1=NCCN1` (stereo not given) was run?
The ED50 was 0.1 mg/kg.

And the pA2 [5]?
The pA2 was 8.8.

What about the Ki [1] of the same compound?
Its Ki is 0.72 nM.

Which pA2 [2] does the source give for `CN1c2c(Cl)cc(Cl)cc2CC1C1=NCCN1` (stereo not given) here?
The pA2 was 8.

And the Ki [1]?
The Ki was 12.3 nM.

Which results are given for `CN1c2ccccc2CCC1C1=NCCN1` (stereo not given)?
pA2 [2]: 8.13; Ki [1]: 1.52 nM

For `CCC[C@@]1(C2=NCCN2)Cc2ccccc2N1C`, which pA2 [2] is on record?
Its pA2 is 6.6.

What about the Ki [1] of the same compound?
Its Ki is 260 nM.

And the IC50 [3]?
The IC50 was greater than 1000 nM.

`Cn1c(C2=NCCN2)cc2ccccc21` was tested. Which pA2 [6] did it give?
The pA2 was greater than 6.

What about the Ki [1] of the same compound?
The Ki was greater than 1000 nM.

Which pA2 [2] does the source give for `c1ccc2c(c1)CCC(C1=NCCN1)N2` (stereo not given) here?
The pA2 was 8.03.

And the Ki [1]?
Its Ki is 13.8 nM.

For `C[C@@H]1Cc2ccccc2N(C)[C@@H]1C1=NCCN1`, which pA2 [2] is on record?
The pA2 was 5.88.

What about the Ki [1] of the same compound?
The Ki was 719 nM.

What does the source list for `C=CC[C@@]1(C2=NCCN2)Cc2ccccc2N1C`?
pA2 [5]: 6.96; Ki [1]: 77 nM; IC50 [3]: > 1000 nM

With `CN1c2ccccc2CC1CC1=NCCN1` (stereo not given) as the compound, how does the pA2 [6] read?
Its pA2 is less than 6.

And the Ki [1]?
Its Ki is 355 nM.

Which results are given for `c1ccc(CN2c3ccccc3CC2C2=NCCN2)cc1` (stereo not given)?
ED50 (Mus musculus): 7 mg/kg; pA2 [2]: 7.93; Ki [1]: 2.3 nM

Which results are given for `CN(CC1=NCCN1)c1ccccc1`?
pA2 [7]: Agonist; Ki [1]: 3.9 nM
